The text below walks through data of ChEMBL document CHEMBL5096187, “Efficient Synthesis and Bioevaluation of Novel Dual Tubulin/Histone Deacetylase 3 Inhibitors as Potential Anticancer Agents” (J Med Chem, 2021).

Bounds are passed on as bounds.

By IC50 is commonly meant the point on the concentration scale where inhibition reaches its midpoint. The term inhibition denotes how much of the control response was suppressed.

Assay [1] concerns the target Histone deacetylase 1 (Homo sapiens, UniProt Q13547). The assay can be described thus: Inhibition of full length recombinant human HDAC1 (1 to 482 residues) expressed in Baculovirus system using Ac-Leu-Gly-Lys (Ac)-AMC as substrate pretreated for 5 mins followed by substrate addition and measured after 30 mins.
Assay [2] has as its system A549. Kind of assay: Antiproliferative activity against human A549 cells assessed as inhibition of cell viability measured for 48 hrs by microplate reader based CCK-8 assay. The assay is classed as functional. The conditions noted are these: A549, 48 h.
The test system of assay [3] is B16-F10. Kind of assay: Antiproliferative activity against mouse B16-F10 cells assessed as inhibition of cell viability measured for 48 hrs by microplate reader based MTT assay. In kind it is functional. Particulars: B16-F10, 48 h. An outline of the steps:
(§1)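 Cells grown in RPMI-1640 with 10% FBS and seeded at 5000 cells/well. After overnight attachment, compound was added in medium with 0.1% DMSO for 48 h at 37 °C. Read-out was MTT for HCT-116, B16-F10 and A549, and CCK-8 for Jurkat (0.5 mg/mL, 4 h), with absorbance at 570 nm. IC50 from nonlinear regression; at least three independent experiments.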
A general note: Tetrazolium dyes change colour on reduction, which living cells bring about.

The target of assay [4] is T1, Histone deacetylase 8 (Homo sapiens, UniProt Q9BY41).
T1 sequence (Q9BY41 whole entry): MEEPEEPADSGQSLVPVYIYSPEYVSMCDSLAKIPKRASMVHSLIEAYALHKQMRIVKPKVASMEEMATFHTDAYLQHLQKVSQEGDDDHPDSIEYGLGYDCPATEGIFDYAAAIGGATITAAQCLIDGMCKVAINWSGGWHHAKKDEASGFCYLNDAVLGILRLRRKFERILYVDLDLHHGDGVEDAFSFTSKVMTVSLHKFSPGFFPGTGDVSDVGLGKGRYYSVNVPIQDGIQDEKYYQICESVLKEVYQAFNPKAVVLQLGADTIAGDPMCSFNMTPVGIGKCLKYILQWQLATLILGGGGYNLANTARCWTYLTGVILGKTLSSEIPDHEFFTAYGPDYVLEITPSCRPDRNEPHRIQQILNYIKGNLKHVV
Kind of assay: Inhibition of full length C-terminal his-tagged human recombinant HDAC8 ([…]) expressed in baculovirus in Sf9 insect cells using Ac-Leu-Gly-Lys (Tfa)-AMC as substrate pretreated for 5 mins followed by substrate addition and measured after 30 mins.

Assay [5] has as its target Histone deacetylase 3 (Homo sapiens, UniProt O15379). The assay can be described thus: Inhibition of recombinant HDAC3 (unknown origin) using Ac-Leu-Gly-Lys (Ac)-AMC as substrate pretreated for 5 mins followed by substrate addition and measured after 30 mins.
Assay [6] has as its system HCT-116. Kind of assay: Antiproliferative activity against human HCT-116 cells assessed as inhibition of cell viability measured for 48 hrs by microplate reader based MTT assay. Particulars: HCT-116, 48 h. In kind it is functional. An outline of the steps:
as §1

In assay [7] the test system is Jurkat. The assay can be described thus: Antiproliferative activity against human Jurkat cells assessed as inhibition of cell viability measured for 48 hrs by microplate reader based CCK-8 assay. In kind it is functional.
The target in assay [8] is T2, Protein deacetylase HDAC6 (Homo sapiens, UniProt Q9UBN7).
T2 sequence (Q9UBN7 whole entry): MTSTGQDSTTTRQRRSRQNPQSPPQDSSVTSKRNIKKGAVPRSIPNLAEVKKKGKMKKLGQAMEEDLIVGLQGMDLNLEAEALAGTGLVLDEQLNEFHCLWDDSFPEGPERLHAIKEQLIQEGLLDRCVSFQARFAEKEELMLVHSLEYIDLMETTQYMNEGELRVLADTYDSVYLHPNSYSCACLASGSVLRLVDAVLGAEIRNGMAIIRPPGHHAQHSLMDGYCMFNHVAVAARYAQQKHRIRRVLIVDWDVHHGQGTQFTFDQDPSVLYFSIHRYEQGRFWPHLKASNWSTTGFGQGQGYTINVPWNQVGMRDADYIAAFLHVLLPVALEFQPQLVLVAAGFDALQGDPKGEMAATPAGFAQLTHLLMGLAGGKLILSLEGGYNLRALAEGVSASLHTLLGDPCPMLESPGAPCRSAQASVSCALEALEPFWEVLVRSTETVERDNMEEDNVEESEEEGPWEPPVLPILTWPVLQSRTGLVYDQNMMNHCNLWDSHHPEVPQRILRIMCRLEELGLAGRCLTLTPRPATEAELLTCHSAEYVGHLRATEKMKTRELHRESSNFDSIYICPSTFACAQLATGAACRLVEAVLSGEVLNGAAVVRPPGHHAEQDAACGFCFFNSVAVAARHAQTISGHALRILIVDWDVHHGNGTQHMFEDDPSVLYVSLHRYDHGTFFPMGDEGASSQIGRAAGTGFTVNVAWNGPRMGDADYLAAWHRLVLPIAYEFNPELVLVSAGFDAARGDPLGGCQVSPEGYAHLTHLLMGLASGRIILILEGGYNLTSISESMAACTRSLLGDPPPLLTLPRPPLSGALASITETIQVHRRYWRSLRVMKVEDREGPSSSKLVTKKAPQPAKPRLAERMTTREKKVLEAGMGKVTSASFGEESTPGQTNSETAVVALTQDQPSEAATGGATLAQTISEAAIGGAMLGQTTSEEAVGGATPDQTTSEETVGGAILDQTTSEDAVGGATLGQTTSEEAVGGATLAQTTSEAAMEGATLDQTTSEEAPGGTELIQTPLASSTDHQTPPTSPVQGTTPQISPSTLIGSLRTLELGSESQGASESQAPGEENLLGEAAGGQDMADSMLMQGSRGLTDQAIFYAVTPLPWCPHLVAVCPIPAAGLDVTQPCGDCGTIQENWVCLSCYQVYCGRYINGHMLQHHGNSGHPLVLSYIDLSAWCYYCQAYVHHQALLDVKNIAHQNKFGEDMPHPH
The assay can be described thus: Inhibition of full length N-terminal GST-tagged human recombinant HDAC6 (1 to 1215 residues) expressed in Baculovirus infected Sf9 cells using Ac-Leu-Gly-Lys (Ac)-AMC as substrate pretreated for 5 mins followed by substrate addition and measured after 30 mins. In a few lines: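 HDAC6 at 15 ng/well in Tris buffer pH 8.0 with MgCl2, BSA, NaCl and KCl. Ten 3-fold dilutions preincubated 5 min at room temperature, then 10 μM Ac-Leu-Gly-Lys(Ac)-AMC for 30 min at 37 °C. IC50 by normalized dose–response nonlinear fit; performed at least three times.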

Assay [9] concerns the target Tubulin (Sus scrofa) (UniProt P02554+P02550). Kind of assay: Inhibition of pig brain tubulin polymerization at 10 uM measured after 20 mins by spectrometric method relative to control. An outline of the steps: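 Pig brain tubulin was purified by three assembly/disassembly cycles and then phosphocellulose chromatography. Compound at 10 μM in PEM buffer with 1 mM GTP and 5% glycerol at 37 °C. Polymerization followed at 340 nm; inhibition taken at 20 min versus vehicle control.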

In assay [10] the target is T3, Protein deacetylase HDAC6 (Homo sapiens) (UniProt Q9UBN7).
T3 sequence (whole entry): T2 sequence (Q9UBN7 whole entry)
The assay can be described thus: Inhibition of recombinant HDAC6 (unknown origin) at 1 uM relative to control. In a few lines:
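Single-point test at 1 μM against recombinant HDAC6 (15 ng/well) in 25 mM Tris pH 8.0, 1 mM MgCl₂, 0.1 mg/mL BSA, 137 mM NaCl, 2.7 mM KCl. Compound preincubated 5 min at room temperature, then Ac-Leu-Gly-Lys(Ac)-AMC 10 μM, 30 min at 37 °C. Trypsin/TSA developer 30 min. Fluorescence read at ex 350−360/em 450−460 nm.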

Chain of Tubulin (Sus scrofa) (P02550 whole entry, looked up): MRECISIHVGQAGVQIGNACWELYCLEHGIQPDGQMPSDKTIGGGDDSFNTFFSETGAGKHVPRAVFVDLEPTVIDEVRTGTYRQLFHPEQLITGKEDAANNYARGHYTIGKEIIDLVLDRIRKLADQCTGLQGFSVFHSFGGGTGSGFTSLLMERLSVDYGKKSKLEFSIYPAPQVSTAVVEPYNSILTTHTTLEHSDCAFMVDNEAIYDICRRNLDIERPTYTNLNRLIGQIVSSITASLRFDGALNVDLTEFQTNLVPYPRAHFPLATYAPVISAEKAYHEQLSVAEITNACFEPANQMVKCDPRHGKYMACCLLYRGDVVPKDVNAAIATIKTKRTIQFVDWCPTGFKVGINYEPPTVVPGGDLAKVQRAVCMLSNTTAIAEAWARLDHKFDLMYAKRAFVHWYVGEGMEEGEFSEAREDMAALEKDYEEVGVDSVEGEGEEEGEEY
Chain of Tubulin (Sus scrofa) (P02554 whole entry, looked up): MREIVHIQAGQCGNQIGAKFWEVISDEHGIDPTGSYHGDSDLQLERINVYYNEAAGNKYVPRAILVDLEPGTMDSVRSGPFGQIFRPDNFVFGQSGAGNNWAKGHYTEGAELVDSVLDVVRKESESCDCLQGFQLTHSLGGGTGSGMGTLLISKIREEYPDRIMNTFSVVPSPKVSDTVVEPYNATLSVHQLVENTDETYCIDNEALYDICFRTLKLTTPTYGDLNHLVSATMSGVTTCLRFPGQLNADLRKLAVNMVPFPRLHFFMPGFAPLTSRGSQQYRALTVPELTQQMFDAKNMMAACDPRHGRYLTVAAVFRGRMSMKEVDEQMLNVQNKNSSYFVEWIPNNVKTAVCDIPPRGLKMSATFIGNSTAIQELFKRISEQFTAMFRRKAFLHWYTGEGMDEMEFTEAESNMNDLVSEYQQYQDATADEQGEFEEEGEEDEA
Chain of Histone deacetylase 1 (Q13547 whole entry, the tested form may be a part): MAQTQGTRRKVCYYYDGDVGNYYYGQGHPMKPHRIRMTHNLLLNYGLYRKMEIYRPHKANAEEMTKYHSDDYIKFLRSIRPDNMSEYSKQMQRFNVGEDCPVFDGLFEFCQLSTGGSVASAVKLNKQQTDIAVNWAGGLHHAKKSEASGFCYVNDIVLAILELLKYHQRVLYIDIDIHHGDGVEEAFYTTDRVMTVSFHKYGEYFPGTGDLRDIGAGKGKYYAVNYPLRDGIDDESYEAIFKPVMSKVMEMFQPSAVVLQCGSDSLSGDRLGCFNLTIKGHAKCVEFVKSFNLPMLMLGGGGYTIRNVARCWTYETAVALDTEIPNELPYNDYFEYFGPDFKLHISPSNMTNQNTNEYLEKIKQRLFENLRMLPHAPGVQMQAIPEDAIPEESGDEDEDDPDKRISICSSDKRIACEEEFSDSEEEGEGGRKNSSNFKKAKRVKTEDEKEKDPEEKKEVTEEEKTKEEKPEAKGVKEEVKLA
Chain of Histone deacetylase 3 (O15379 whole entry): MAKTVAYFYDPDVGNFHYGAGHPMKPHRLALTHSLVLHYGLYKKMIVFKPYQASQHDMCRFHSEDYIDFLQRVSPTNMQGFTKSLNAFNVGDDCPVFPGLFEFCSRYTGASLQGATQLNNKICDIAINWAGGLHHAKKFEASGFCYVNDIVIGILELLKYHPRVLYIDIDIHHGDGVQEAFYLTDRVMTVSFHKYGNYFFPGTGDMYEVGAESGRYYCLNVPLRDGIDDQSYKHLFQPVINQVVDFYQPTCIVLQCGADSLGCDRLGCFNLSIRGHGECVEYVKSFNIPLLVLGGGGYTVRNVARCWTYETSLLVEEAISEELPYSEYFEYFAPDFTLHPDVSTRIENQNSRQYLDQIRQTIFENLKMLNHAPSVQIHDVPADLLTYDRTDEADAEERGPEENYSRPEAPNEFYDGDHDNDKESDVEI

In the case of `COc1cc(C(=O)c2csc(-c3ccc(NC(=O)c4ccc(C(=O)Nc5ccccc5N)cc4)cc3)n2)cc(OC)c1OC`, the IC50 amounted to 10.5 µM in [1]; 6.58 µM in [2]; 4.32 µM in [3]; 2.08 µM in assay [4]; 3.46 µM in assay [5]; 1.42 µM in assay [6]. For the same compound, the results for the IC50 in assay [7] and in assay [8] were 0.52 µM and 36.3 µM, respectively.
Take `COc1cc(C(=O)c2csc(-c3ccc(/C=C/C(=O)Nc4ccccc4N)cc3)n2)cc(OC)c1OC`: the IC50 in assay [1] is 11 µM; in assay [2], more than 10 µM; in assay [3], 0.81 µM; in assay [4], 3.11 µM; in [5], 0.17 µM; in assay [6], 0.79 µM. For the same compound, the IC50 in [7] was 0.01 µM; in assay [8], 22.5 µM. The compound also came in with an inhibition in [9] of 30%.
Take `COc1cc(C(=O)c2csc(-c3ccc(NC(=O)/C=C/C(=O)NO)cc3)n2)cc(OC)c1OC`: the IC50 was 17.5 µM in assay [1]; more than 10 µM in assay [2]; 1.48 µM in assay [3]; 3.9 µM in assay [4]; 13 µM in assay [5]; 2.82 µM in assay [6]. Also, the IC50 in [7] was 0.5 µM; in assay [8] it was 1.05 µM. Moreover, in assay [10], the inhibition was more than 50%.
In the case of `COc1cc(C(=O)c2csc(-c3ccc(NC(=O)CCCCCC(=O)Nc4ccccc4N)cc3)n2)cc(OC)c1OC`, the IC50 in [1] was 8.53 µM; in [2], 2.36 µM; in assay [3], more than 10 µM; in assay [4], 8.5 µM; in assay [5], 0.39 µM; in assay [6], 0.67 µM. The IC50 was 0.02 µM in [7] and 27.3 µM in assay [8]. For the same compound, the inhibition in assay [9] came to 24%.
Take `COc1cc(C(=O)c2csc(-c3ccc(NC(=O)CCC(=O)NO)cc3)n2)cc(OC)c1OC`: the IC50 in assay [1] was 7.36 µM; in [2] it was 5.83 µM; in [3], 0.92 µM; in assay [4] it was 5.14 µM; in assay [5] it was 12.3 µM; in [6], 2.51 µM. In addition, the IC50 in assay [7] was 0.42 µM; in assay [8] it was 1.86 µM. Besides, in assay [10], the inhibition is more than 50%.
Turning to `COc1cc(C(=O)c2csc(-c3ccc(NCCC(=O)Nc4ccccc4N)cc3)n2)cc(OC)c1OC`, the IC50 in [1] is 10.7 µM; in assay [2], more than 10 µM; in assay [3], 0.67 µM; in [4], 8.28 µM; in assay [5], 0.38 µM; in assay [6], 0.6 µM. The IC50 was 0.03 µM in assay [7] and 23.8 µM in [8]. The inhibition in assay [9] was 19%.
For `COc1cc(C(=O)c2csc(-c3ccc(NCC(=O)Nc4ccccc4N)cc3)n2)cc(OC)c1OC`, the IC50 was 9.8 µM in assay [1]; 2.2 µM in assay [2]; 2.35 µM in assay [3]; 9.11 µM in assay [4]; 1.76 µM in assay [5]; 1.64 µM in [6]. Moreover, the IC50 was 0.06 µM in assay [7] and 27.1 µM in [8].
For the compound `COc1cc(C(=O)c2csc(-c3ccc(NC(=O)CCCC(=O)NO)cc3)n2)cc(OC)c1OC`, the IC50 is 10.1 µM in assay [1]; more than 10 µM in [2]; 0.75 µM in assay [3]; 6.32 µM in [4]; 13.6 µM in [5]; 0.15 µM in [6]. The IC50 in assay [7] was found to be 0.04 µM; in assay [8] it was 1.73 µM. In assay [10], the inhibition was more than 50%.
With `COc1cc(C(=O)c2csc(-c3ccc(OCCCCCCC(=O)Nc4ccccc4N)cc3)n2)cc(OC)c1OC`, the IC50 in [1] was determined as 7.49 µM; in assay [2], 2.44 µM; in assay [3], 1.89 µM; in [4] it was 7.49 µM; in assay [5], 0.47 µM; in [6], 1.91 µM. The values for the IC50 in assay [7] and in [8] were 0.7 µM and 27.1 µM, respectively. The compound further returned an inhibition in assay [9] of 18%.
In the case of `COc1cc(C(=O)c2csc(-c3ccc(C#CCCC(=O)Nc4ccccc4N)cc3)n2)cc(OC)c1OC`, the IC50 was 9.77 µM in assay [1]; more than 10 µM in [2]; more than 10 µM in assay [3]; 6.55 µM in assay [4]; 1.98 µM in [5]; 2.11 µM in assay [6]. Further, the figures for the IC50 in assay [7] and in assay [8] were 0.26 µM and 20.2 µM, respectively.
As to `COc1cc(C(=O)c2csc(-c3ccc(NC(=O)CC(=O)Nc4ccccc4N)cc3)n2)cc(OC)c1OC`, the IC50 in assay [1] is 4.07 µM; in assay [2], more than 10 µM; in assay [3], more than 10 µM; in assay [4] it was 12 µM; in assay [5], 0.36 µM; in [6], 1.01 µM. Further, the IC50 in assay [7] was determined as 0.06 µM; in assay [8] it was 21.1 µM. This compound returned an inhibition in assay [9] of 65%.
Regarding `COc1cc(C(=O)c2csc(-c3ccc(NC(=O)CCCCC(=O)Nc4ccccc4N)cc3)n2)cc(OC)c1OC`, the IC50 in [1] is 8.12 µM; in assay [2], 1.54 µM; in [3] it was 0.83 µM; in [4], 8.74 µM; in assay [5] it was 0.18 µM; in assay [6] it was 0.44 µM. For the same compound, the IC50 in [7] was found to be 0.02 µM; in assay [8] it was 36.4 µM. The compound also registered an inhibition in assay [9] of 28%.
